Columns and labels:
Type in all cases: cell-based
[1] = molecular target: Sodium-dependent serotonin transporter (Homo sapiens, UniProt P31645, I179C); assay: Inhibition of human SERT I179C mutant expressed in HEK293 MSR cells assessed as [3H]-5-HT uptake preincubated for 30 mins followed addition of [3H]-5HT and compound for 10 mins by micro-scintillation counter
Method in brief: (§1)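 Cells were transiently transfected (Lipofectamine 2000, 0.2 µg DNA per cm²) and used after 48–60 h. Cells were washed in PBS with Ca/Mg (pH 7.4) and preincubated 30 min with a dilution series. 50–100 nM [3H]5-HT plus inhibitor was then added for 10 min at room temperature.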

[2] = molecular target: Sodium-dependent serotonin transporter (Homo sapiens, UniProt P31645); assay: Inhibition of wild-type human SERT expressed in HEK293 MSR cells assessed as [3H]-5-HT uptake preincubated for 30 mins followed addition of [3H]-5HT and compound for 10 mins by micro-scintillation counter; method in brief: as §1
[3] = molecular target: Sodium-dependent serotonin transporter (Homo sapiens, UniProt P31645, I172M); assay: Inhibition of human SERT I172M mutant expressed in HEK293 MSR cells assessed as [3H]-5-HT uptake preincubated for 30 mins followed addition of [3H]-5HT and compound for 10 mins by micro-scintillation counter; method in brief: as §1
[4] = molecular target: Sodium-dependent serotonin transporter (Homo sapiens, UniProt P31645, W103A); assay: Inhibition of human SERT W103A mutant expressed in HEK293 MSR cells assessed as [3H]-5-HT uptake preincubated for 30 mins followed addition of [3H]-5HT and compound for 10 mins by micro-scintillation counter; method in brief: as §1
Sodium-dependent serotonin transporter (Homo sapiens, UniProt P31645, W103A), sequence (P31645 whole entry W103A): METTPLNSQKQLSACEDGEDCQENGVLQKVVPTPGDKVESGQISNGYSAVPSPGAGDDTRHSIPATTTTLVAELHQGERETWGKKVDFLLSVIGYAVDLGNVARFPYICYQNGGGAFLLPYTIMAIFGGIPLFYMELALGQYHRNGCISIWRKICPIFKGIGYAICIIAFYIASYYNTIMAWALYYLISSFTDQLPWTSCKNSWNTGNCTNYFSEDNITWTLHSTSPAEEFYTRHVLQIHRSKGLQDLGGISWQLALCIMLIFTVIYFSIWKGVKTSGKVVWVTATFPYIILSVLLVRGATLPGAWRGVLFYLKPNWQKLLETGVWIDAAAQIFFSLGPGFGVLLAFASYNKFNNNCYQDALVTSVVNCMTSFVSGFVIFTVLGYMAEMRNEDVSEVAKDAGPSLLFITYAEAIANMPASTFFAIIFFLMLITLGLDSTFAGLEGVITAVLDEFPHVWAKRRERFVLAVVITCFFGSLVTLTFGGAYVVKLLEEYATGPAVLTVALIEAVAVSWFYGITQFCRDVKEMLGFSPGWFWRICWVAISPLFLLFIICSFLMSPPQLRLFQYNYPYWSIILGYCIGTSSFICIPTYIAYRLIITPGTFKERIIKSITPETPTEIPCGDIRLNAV

Sodium-dependent serotonin transporter (Homo sapiens, UniProt P31645, I179C), sequence (P31645 whole entry I179C): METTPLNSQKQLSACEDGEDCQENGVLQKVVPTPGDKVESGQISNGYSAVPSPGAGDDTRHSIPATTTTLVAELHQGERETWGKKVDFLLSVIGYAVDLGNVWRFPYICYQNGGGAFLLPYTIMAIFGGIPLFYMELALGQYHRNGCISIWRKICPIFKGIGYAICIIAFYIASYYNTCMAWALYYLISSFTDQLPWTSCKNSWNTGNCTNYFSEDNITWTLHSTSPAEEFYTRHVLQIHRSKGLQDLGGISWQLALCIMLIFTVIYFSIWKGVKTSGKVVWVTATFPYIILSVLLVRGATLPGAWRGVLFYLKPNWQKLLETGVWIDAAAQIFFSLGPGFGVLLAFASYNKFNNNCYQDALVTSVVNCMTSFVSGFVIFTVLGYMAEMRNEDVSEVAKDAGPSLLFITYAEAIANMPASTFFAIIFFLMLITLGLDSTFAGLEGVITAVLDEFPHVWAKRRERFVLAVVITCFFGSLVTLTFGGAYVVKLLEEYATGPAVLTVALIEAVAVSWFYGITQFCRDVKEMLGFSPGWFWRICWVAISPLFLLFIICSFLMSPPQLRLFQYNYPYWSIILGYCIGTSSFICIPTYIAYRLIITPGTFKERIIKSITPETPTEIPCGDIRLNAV
Sodium-dependent serotonin transporter (Homo sapiens, UniProt P31645, I172M), sequence (P31645 whole entry I172M): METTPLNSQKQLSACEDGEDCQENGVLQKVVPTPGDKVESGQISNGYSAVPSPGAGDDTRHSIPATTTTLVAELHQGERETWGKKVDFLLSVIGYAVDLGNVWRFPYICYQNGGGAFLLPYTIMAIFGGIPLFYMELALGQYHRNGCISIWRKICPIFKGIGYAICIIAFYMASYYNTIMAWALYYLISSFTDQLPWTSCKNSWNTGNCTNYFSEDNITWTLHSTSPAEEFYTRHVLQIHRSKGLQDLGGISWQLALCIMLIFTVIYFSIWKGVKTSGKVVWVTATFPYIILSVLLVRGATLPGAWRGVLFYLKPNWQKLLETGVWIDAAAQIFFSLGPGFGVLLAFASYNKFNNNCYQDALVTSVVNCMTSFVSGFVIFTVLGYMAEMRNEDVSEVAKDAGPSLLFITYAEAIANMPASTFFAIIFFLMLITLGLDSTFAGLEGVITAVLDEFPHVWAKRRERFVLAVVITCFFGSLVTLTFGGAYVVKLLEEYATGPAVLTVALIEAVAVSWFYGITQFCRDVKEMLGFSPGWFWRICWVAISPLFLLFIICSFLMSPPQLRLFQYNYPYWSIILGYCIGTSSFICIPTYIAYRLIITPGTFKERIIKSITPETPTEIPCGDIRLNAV
Sodium-dependent serotonin transporter (Homo sapiens, UniProt P31645), sequence (P31645 whole entry): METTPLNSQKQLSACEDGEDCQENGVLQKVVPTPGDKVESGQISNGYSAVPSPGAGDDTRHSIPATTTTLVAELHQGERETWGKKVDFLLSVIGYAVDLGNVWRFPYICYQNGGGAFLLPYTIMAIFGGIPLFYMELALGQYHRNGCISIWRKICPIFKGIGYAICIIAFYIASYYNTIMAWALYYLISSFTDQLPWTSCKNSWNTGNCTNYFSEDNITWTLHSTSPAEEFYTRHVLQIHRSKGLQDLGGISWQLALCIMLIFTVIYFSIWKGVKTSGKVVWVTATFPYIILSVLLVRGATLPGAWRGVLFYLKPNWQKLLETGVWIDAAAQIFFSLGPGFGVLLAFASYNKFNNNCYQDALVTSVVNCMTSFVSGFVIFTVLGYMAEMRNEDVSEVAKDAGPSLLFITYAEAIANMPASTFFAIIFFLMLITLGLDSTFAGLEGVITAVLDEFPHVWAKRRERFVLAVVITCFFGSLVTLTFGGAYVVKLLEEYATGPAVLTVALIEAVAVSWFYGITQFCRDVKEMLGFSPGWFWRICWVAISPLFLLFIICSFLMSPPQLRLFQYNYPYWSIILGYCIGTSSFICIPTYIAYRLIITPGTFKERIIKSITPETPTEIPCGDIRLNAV

Compound | Ki [1] [nM] | Ki [2] [nM] | Ki [3] [µM] | IC50 [4] [nM]
CN(C)CCCN1c2ccccc2CCc2ccc(C#CCOCCOCCOc3cccc4ccccc34)cc21 | 450 | 6500 | 6.4 | 420
CN(C)CCCN1c2ccccc2CCc2ccc(C#CCOCCOc3cccc4ccccc34)cc21 | 1800 | 3500 | 8 | 4800
CN(C)CCCN1c2ccccc2CCc2ccc(C#CCOCCCOc3cccc4ccccc34)cc21 | 1200 | 3500 | 27 | 940
CN(C)CCCN1c2ccccc2CCc2ccc(C#CCOCCOc3ccc4ccccc4c3)cc21 | 640 | 1500 | 2 | 440
CN(C)CCCN1c2ccccc2CCc2ccc(C#CCOCCCN3c4ccccc4CCc4ccccc43)cc21 | 1600 | 13000 | 16 | 1600
CN(C)CCCN1c2ccccc2CCc2ccc(CCCOCCCOCCCN3c4ccccc4CCc4ccccc43)cc21 | 640 | 5900 | 11 | 840
CN(C)CCCN1c2ccccc2CCc2ccc(C#CCOCCOCCSc3cccc4ccccc34)cc21 | 500 | 2000 | 19 | 560
CN(C)CCCN1c2ccccc2CCc2ccc(CCCOCCOCCc3cccc4ccccc34)cc21 | 360 | 1000 | 6.7 | 280
CN(C)CCCN1c2ccccc2CCc2ccc(CCCOCCCOc3cccc4ccccc34)cc21 | 620 | 1200 | 9.4 | 600
CN(C)CCCN1c2ccccc2CCc2ccc(C#CCOCCOCCc3cccc4ccccc34)cc21 | 540 | 1100 | 5.2 | 300
CN(C)CCCN1c2ccccc2CCc2ccc(C#CCOCCCOCCCN3c4ccccc4CCc4ccccc43)cc21 | 2800 | 11000 | 10 | 4100

These reach a lower Ki [1]. Values come first.

Ki [1] [nM] | Ki [2] [nM] | Ki [3] [µM] | IC50 [4] [nM] | Compound
35 | 150 | 2.6 | 60 | CN(C)CCCN1c2ccccc2CCc2ccc(C#CCO)cc21
280 | 590 | 5.4 | 340 | CN(C)CCCN1c2ccccc2CCc2ccc(C#CCOCc3cccc4ccccc34)cc21
27 | 220 | 2.4 | 40 | C#Cc1ccc2c(c1)N(CCCN(C)C)c1ccccc1CC2
330 | 6300 | 15 | 270 | CN(C)CCCN1c2ccccc2CCc2ccc(CCCOCCCN3c4ccccc4CCc4ccccc43)cc21
290 | 620 | 5 | 610 | CN(C)CCCN1c2ccccc2CCc2ccc(CCCOCc3cccc4ccccc34)cc21
270 | 600 | 2.7 | 280 | CN(C)CCCN1c2ccccc2CCc2ccc(CCCOCCOc3cccc4ccccc34)cc21

Source: ChEMBL document CHEMBL3797162, “Synthesis and inhibitory evaluation of 3-linked imipramines for the exploration of the S2 site of the human serotonin transporter” (Bioorg Med Chem, 2016)
